Laboratory results: ChEMBL document CHEMBL1125297, “Synthesis and biologic activity of 2'-fluoro-2-halo derivatives of 9-beta-D-arabinofuranosyladenine” (J Med Chem, 1992)

Tests used:
CCRF-CEM = test: Compound was tested for cytotoxicity against CCRF-CEM cell lines; assay type: functional, cell-based; conditions: Homo sapiens
How it was run: (§1)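 Cell-proliferation assay run against each named cell line. The value is the concentration that holds proliferation at 50% of untreated controls.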

HEp-2 = test: Compound was tested for cytotoxicity against HEp-2 cell lines; assay type: functional, cell-based; conditions: Homo sapiens; how it was run: as §1
L1210 = test: Compound was tested for cytotoxicity against L1210 cell lines; assay type: functional, cell-based; conditions: Mus musculus; how it was run: as §1
K562 = test: Compound was tested for cytotoxicity against K562 cell lines; assay type: functional, cell-based; conditions: Homo sapiens; how it was run: as §1
Mus musculus [1] = test: In Vivo increase in life span of dying mice implanted ip with 10E6 P388 leukemia, after ip administration of 100 mg/kg; assay type: functional; conditions: route intraperitoneal
How it was run: (§2)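 CD2F1 mice implanted ip with 10⁶ P388 leukemia cells on day 0. Treatment ip, doses given as mg/kg per dose and kept at or below the LD10. Read-out is increase in life span against untreated controls.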

Mus musculus [2] = test: In Vivo increase in life span of dying mice implanted ip with 10E6 P388 leukemia, after ip administration of 25 mg/kg; assay type: functional; conditions: route intraperitoneal; how it was run: as §2
Mus musculus [3] = test: Log chance in viable tumor cells population was measured after intraperitoneal administration of 100 mg/kg; assay type: functional
How it was run: (§3)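 CD2F1 mice were implanted ip with 10⁶ P388 leukemia cells on day 0, then treated ip. Doses are mg/kg per dose, kept at or below LD₁₀. Read-out is the log change in viable tumor cells from start to end of therapy, based on the median day of death among the animals that died.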

Mus musculus [4] = test: Log chance in viable tumor cells population was measured after intraperitoneal administration of 25 mg/kg; assay type: functional; how it was run: as §3
Mus musculus [5] = test: Tumor-free survivors of P388 leukemia infected mice was measured after ip administration of 100 mg/kg in 3 mice; assay type: functional; conditions: route intraperitoneal
How it was run: (§4)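 CD2F1 mice received 10⁶ P388 leukemia cells ip on day 0 and were then dosed ip in mg/kg per dose, at or below the LD10. Tumor-free survivors were scored among the treated group.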

Mus musculus [6] = test: Tumor-free survivors of P388 leukemia infected mice was measured after ip administration of 25 mg/kg in 6 mice; assay type: functional; conditions: route intraperitoneal; how it was run: as §4
Mus musculus [7] = test: In Vivo increase in life span of dying mice implanted ip with 10E6 P388 leukemia, after ip administration of 200 mg/kg; assay type: functional; conditions: route intraperitoneal; how it was run: as §2
Mus musculus [8] = test: In Vivo increase in life span of dying mice implanted ip with 10E6 P388 leukemia, after ip administration of 30 mg/kg; assay type: functional; conditions: route intraperitoneal; how it was run: as §2
Mus musculus [9] = test: In Vivo increase in life span of dying mice implanted ip with 10E6 P388 leukemia, after ip administration of 50 mg/kg; assay type: functional; conditions: route intraperitoneal; how it was run: as §2
Mus musculus [10] = test: Tumor-free survivors of P388 leukemia infected mice was measured after ip administration of 50 mg/kg in 6 mice; assay type: functional; conditions: route intraperitoneal; how it was run: as §4
Mus musculus [11] = test: Tumor-free survivors of P388 leukemia infected mice was measured after ip administration of 200 mg/kg in 6 mice; assay type: functional; conditions: route intraperitoneal; how it was run: as §4
Mus musculus [12] = test: Log change in viable tumor cells population was measured at end of therapy when compared to start of therapy at dose 200 mg/kg; assay type: functional; how it was run: as §3
Mus musculus [13] = test: Log change in viable tumor cells population was measured at end of therapy when compared to start of therapy at dose 30 mg/kg; assay type: functional; how it was run: as §3
Mus musculus [14] = test: Log change in viable tumor cells population was measured at end of therapy when compared to start of therapy at dose 50 mg/kg; assay type: functional; how it was run: as §3
Mus musculus [15] = test: Tumor-free survivors of P388 leukemia infected mice was measured after ip administration of 30 mg/kg in 6 mice; assay type: functional; conditions: route intraperitoneal; how it was run: as §4
Mus musculus [16] = test: In Vivo increase in life span of dying mice implanted ip with 10E6 P388 leukemia, after ip administration of 20 mg/kg; assay type: functional; conditions: route intraperitoneal; how it was run: as §2
Mus musculus [17] = test: Log chance in viable tumor cells population was measured after intraperitoneal administration of 200 mg/kg; assay type: functional; how it was run: as §3
Mus musculus [18] = test: Log chance in viable tumor cells population was measured after intraperitoneal administration of 20 mg/kg; assay type: functional; how it was run: as §3
Mus musculus [19] = test: Tumor-free survivors of P388 leukemia infected mice was measured after ip administration of 100 mg/kg in 5 mice; assay type: functional; conditions: route intraperitoneal; how it was run: as §4
Mus musculus [20] = test: Tumor-free survivors of P388 leukemia infected mice was measured after ip administration of 20 mg/kg in 6 mice; assay type: functional; conditions: route intraperitoneal; how it was run: as §4
Mus musculus [21] = test: Tumor-free survivors of P388 leukemia infected mice was measured after ip administration of 200 mg/kg in 3 mice; assay type: functional; conditions: route intraperitoneal; how it was run: as §4
Mus musculus [22] = test: Tumor-free survivors of P388 leukemia infected mice was measured after ip administration of 25 mg/kg in 5 mice; assay type: functional; conditions: route intraperitoneal; how it was run: as §4

| SMILES | IC50 (CCRF-CEM) | IC50 (HEp-2) | IC50 (L1210) | IC50 (K562) | further results |
| --- | --- | --- | --- | --- | --- |
| Nc1nc(F)nc2c1ncn2[C@H]1C[C@H](O)[C@@H](CO)O1 | 200 nM | 200 nM | 900 nM | – | – |
| Nc1nc(F)nc2c1ncn2[C@@H]1O[C@H](CO)[C@@H](O)[C@@H]1F | 140 nM | 340 nM | 380 nM | 300 nM | ILS at 100 mg/kg (Mus musculus [1]): 63%; ILS at 25 mg/kg (Mus musculus [2]): 81%; Log change (Mus musculus [3]): -1.8; Log change (Mus musculus [4]): -0.1; Tumor free survivors (Mus musculus [5]): 0; Tumor free survivors (Mus musculus [6]): 0 |
| Nc1nc(Cl)nc2c1ncn2[C@@H]1O[C@H](CO)[C@@H](O)[C@H]1O | 10000 nM | 3000 nM | < 3000 nM | – | – |
| Nc1nc(Br)nc2c1ncn2[C@@H]1O[C@H](CO)[C@@H](O)[C@H]1F | 20 nM | 220 nM | 260 nM | 50 nM | ILS at 200 mg/kg (Mus musculus [7]): 33%; ILS at 30 mg/kg (Mus musculus [8]): 100%; ILS at 50 mg/kg (Mus musculus [9]): 41%; Tumor free survivors (Mus musculus [10]): 0; Tumor free survivors (Mus musculus [11]): 0; Log change (Mus musculus [12]): 0.1; Log change (Mus musculus [13]): -1; Log change (Mus musculus [14]): 1.6; Tumor free survivors (Mus musculus [15]): 0 |
| Nc1nc(Br)nc2c1ncn2[C@H]1C[C@H](O)[C@@H](CO)O1 | 20 nM | 20 nM | 900 nM | – | – |
| Nc1nc(Br)nc2c1ncn2C1O[C@H](CO)[C@@H](O)[C@H]1O (some centres not stated) | – | 4000 nM | 3000 nM | – | – |
| Nc1nc(Cl)nc2c1ncn2[C@H]1C[C@H](O)[C@@H](CO)O1 [CLADRIBINE] | 3 nM | 30 nM | 70 nM | – | – |
| Nc1nc(Cl)nc2c1ncn2[C@@H]1O[C@H](CO)[C@@H](O)[C@@H]1F [CLOFARABINE] | 50 nM | 12 nM | 230 nM | 3 nM | ILS at 100 mg/kg (Mus musculus [1]): 38%; ILS at 20 mg/kg (Mus musculus [16]): 220%; ILS at 200 mg/kg (Mus musculus [7]): 59%; ILS at 25 mg/kg (Mus musculus [2]): 118%; Log change (Mus musculus [17]): -1.6; Log change (Mus musculus [3]): -0.3; Log change (Mus musculus [18]): -6.6; Log change (Mus musculus [4]): -2.8; Tumor free survivors (Mus musculus [19]): 0; Tumor free survivors (Mus musculus [20]): 1; Tumor free survivors (Mus musculus [21]): 0; Tumor free survivors (Mus musculus [22]): 0 |
| Nc1nc(F)nc2c1ncn2[C@@H]1O[C@H](CO)[C@@H](O)[C@@H]1O [FLUDARABINE] | 400 nM | 9000 nM | 3000 nM | 150 nM | – |
